From paper PMC2955813 (Cancer prevention research (Philadelphia, Pa.), 2010)

Key:
[1] = system: cAMP hydrolysis in HT-29 cell lysate; test: IMAP fluorescence polarization PDE assay, cAMP hydrolysis in HT-29 lysate; format: biochemical, human
[2] = system: Tcf/Lef-mediated transcription in HT-29, HCT-116, and SW480 colon cancer cells; test: TOPFlash luciferase reporter assay; format: cell-based, human; settings: HT-29, HCT-116, SW480, 24 hours
Summary of the method: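 Cells were transiently co-transfected with the TOPFlash luciferase construct and a β-galactosidase expression vector, then treated for 24 h. After lysis, luciferase and β-galactosidase activities were measured, and luciferase was normalized to β-galactosidase.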

recombinant PDE3 = test: Recombinant PDE3 inhibition; format: biochemical; settings: recombinant isozyme, cAMP as substrate; data not shown
HT-29 cells = test: 3H-thymidine incorporation proliferation assay; format: cell-based, human; settings: read-out: IC50 Proliferation, 72 hours, tritiated thymidine assay
Summary of the method: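 HT-29 cells (>95% viable by trypan blue) were treated for 72 h in total. 1 μCi ³H-thymidine was added at 56 h and incubation continued 16 h at 37°C. DNA was harvested onto filters and uptake counted by scintillation.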

cGMP PDE in FHC lysates = test: IMAP fluorescence polarization PDE assay, cGMP hydrolysis in FHC lysate; format: biochemical, human; settings: FHC lysate compared with HT-29 lysate
Summary of the method: (§1)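 HT-29 or FHC cells were lysed in ice-cold 20 mM Tris-acetate, 5 mM Mg acetate, 1 mM EGTA, 0.8% Triton X-100, 50 mM NaF, protease inhibitors, pH 7.4. Lysates were cleared at 10,000g, 10 min, 4°C, and protein measured by BCA. PDE activity was read by IMAP fluorescence polarization, with Fl-cAMP and TAMRA-cGMP as substrates so cAMP and cGMP hydrolysis were measured together.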

recombinant PDE2 = recombinant PDE2 (Homo sapiens, UniProt O00408); test: Recombinant PDE2 inhibition; format: biochemical; settings: recombinant isozyme, cAMP as substrate; data not shown
[3] = system: cyclinD1 and survivin expression in SW480 cells; test: Western blot of cyclin D1 and survivin; format: cell-based, human; settings: time-dependent
Summary of the method: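 SW480 lysate (ice-cold Tris-acetate/Triton X-100/NaF buffer, pH 7.4, cleared at 10,000g, 4°C) was loaded at 30 μg protein per lane. Proteins were separated by 12% SDS-PAGE and transferred to nitrocellulose, blocked with 5% BSA in TBS/0.05% Tween-20, and probed for cyclin D1 and survivin, with β-actin as loading control.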

[4] = system: HT-29, SW480, and HCT116 human colon cancer cell lines; test: Cell Titer Glo growth assay, colon tumor cell lines; format: cell-based; settings: for IC50: Homo sapiens, 72 h, read-out: growth inhibition IC50, range over cell lines; for effect on colon tumor cell growth: PDE isozyme specific inhibitors; for HT-29 growth inhibition: NSAID panel
[5] = system: cGMP PDE in HT-29 human colon tumor cell lysates; test: cGMP PDE scintillation proximity assay in HT-29 lysate; format: biochemical; settings: HT-29 cell lysates; for IC50: read-out: IC50 cGMP PDE, scintillation proximity assay; for effect on cGMP PDE activity: NSAID panel
Summary of the method: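 The reaction was stopped with scintillation proximity beads that bind the labeled product, then counted.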

[6] = Plasma levels of sulindac and metabolites; format: in vivo; settings: for concentration at 6 h: mouse, plasma, po, 50 mg/kg
Tolerance study = format: in vivo; settings: daily oral gavage for 20 days; no deaths or significant weight loss
[7] = system: human HT-29 colon tumor xenograft; test: HT-29 colon tumor xenograft efficacy; format: in vivo, male NCr-nu/nu athymic mice; settings: 50 mg/kg once daily oral gavage
Summary of the method: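 Male NCr-nu/nu mice, 5–6 weeks old, were implanted subcutaneously with HT-29 tumor fragments; 10 mice per group, vehicle-treated control. Dosing started at tumor size 75–200 mg: 50 mg/kg oral gavage once daily for 40 days, as a suspension in 0.5% CMC, 0.25% Tween 80 in water. Tumor dimensions and body weight were measured twice weekly; mortality checked daily.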

Purified ovine COX-1 = molecular target: T1, Purified ovine COX-1 (Ovis aries, UniProt P05979); test: COX-1 inhibition, purified enzyme; format: biochemical; settings: read-out: IC50 COX-1
T1 sequence (P05979 25-600): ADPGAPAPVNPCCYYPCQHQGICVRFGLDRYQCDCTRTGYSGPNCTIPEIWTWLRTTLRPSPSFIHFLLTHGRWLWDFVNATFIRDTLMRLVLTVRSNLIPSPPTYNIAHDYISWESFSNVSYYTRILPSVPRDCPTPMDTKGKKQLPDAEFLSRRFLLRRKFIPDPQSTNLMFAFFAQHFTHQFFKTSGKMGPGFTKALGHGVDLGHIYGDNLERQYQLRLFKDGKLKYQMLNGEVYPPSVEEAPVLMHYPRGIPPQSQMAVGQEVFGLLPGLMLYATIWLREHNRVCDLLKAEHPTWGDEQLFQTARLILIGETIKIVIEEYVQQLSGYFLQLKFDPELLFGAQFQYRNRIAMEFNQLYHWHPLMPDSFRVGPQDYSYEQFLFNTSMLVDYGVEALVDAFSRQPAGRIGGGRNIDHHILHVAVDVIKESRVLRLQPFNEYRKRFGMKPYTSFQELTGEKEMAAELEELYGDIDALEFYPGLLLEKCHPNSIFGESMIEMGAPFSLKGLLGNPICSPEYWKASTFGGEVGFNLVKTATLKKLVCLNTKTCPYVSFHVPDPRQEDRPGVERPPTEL

Purified ovine COX-2 = molecular target: T2, Purified ovine COX-2 (Ovis aries, UniProt P79208); test: COX-2 inhibition, purified enzyme; format: biochemical; settings: read-out: IC50 COX-2
T2 sequence (P79208 17-603): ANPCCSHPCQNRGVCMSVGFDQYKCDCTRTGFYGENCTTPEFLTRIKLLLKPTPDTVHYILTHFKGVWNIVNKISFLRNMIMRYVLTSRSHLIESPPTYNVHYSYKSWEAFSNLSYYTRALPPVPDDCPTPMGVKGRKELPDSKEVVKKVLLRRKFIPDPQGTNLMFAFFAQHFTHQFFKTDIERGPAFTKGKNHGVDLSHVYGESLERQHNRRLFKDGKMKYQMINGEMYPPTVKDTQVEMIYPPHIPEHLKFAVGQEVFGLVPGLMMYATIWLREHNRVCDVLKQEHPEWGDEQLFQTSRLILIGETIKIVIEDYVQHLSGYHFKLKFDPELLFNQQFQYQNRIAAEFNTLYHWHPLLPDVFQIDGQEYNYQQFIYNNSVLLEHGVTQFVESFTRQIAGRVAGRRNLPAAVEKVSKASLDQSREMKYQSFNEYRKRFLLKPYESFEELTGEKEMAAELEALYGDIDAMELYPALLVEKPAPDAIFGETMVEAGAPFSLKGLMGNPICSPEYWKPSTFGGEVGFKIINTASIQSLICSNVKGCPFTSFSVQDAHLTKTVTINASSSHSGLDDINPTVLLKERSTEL

[8] = system: cGMP PDE activity in lysates from HT-29 tumors established in athymic mice; test: cGMP PDE in HT-29 tumor homogenates versus normal rat colonic mucosa; format: biochemical, human; settings: HT-29 tumor lysate vs normal rat colonic mucosa lysate
[9] = system: cGMP hydrolysis in HT-29 cell lysate; test: IMAP fluorescence polarization PDE assay, cGMP hydrolysis in HT-29 lysate; format: biochemical, human; settings: HT-29 cell lysates; concentration not given
Summary of the method: as §1

[10] = system: intracellular cGMP levels in colon tumor cells; settings: cited from earlier work

recombinant PDE2, sequence (O00408 whole entry): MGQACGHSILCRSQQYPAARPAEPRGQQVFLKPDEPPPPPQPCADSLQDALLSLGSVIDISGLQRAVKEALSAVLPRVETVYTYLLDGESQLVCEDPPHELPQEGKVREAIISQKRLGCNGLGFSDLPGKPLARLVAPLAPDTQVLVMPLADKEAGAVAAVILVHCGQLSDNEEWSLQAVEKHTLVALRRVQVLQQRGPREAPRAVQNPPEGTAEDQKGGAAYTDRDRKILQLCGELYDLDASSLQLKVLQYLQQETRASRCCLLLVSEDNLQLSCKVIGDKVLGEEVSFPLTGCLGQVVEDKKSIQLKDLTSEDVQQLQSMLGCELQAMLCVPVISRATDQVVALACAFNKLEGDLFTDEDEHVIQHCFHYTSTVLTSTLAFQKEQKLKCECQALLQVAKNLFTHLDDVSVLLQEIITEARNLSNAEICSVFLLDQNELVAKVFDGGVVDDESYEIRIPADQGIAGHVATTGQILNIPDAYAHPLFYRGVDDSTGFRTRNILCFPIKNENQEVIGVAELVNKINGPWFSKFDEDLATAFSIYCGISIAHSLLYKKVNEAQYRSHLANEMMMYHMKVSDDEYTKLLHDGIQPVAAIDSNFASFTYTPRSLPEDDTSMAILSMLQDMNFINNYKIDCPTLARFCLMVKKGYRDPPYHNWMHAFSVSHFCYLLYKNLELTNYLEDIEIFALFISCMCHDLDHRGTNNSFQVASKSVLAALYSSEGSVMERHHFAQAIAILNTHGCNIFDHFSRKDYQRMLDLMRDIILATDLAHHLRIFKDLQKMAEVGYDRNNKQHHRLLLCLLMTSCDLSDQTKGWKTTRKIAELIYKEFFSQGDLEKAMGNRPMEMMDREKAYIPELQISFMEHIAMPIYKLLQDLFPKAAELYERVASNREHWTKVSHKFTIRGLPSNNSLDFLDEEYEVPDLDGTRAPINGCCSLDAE

SMILES: CSc1ccc(/C=C2/C(C)=C(CC(=O)O)c3cc(F)ccc32)cc1 [Sulindac sulfide, sulindac sulfide]
- effect on cAMP hydrolysis [1]: appreciably higher concentrations were necessary
- Tcf/Lef-mediated transcription [2]: significant reduction
- cAMP hydrolysis by PDE3 (recombinant PDE3): did not significantly inhibit
- IC50 (HT-29 cells): 33.9 µM
- cGMP PDE inhibition in FHC lysate (cGMP PDE in FHC lysates): reduced sensitivity
- cAMP hydrolysis by PDE2 (recombinant PDE2): did not significantly inhibit
- expression of cyclinD1 and survivin [3]: significant reduction
- IC50 [4]: 73 to 85 µM
- IC50 [5]: 19.7 µM
- concentration at 6 h [6]: 36.7 ± 10.2 µM

SMILES: CC1=C(CC(=O)O)c2cc(F)ccc2/C1=C\c1ccc([S+](C)[O-])cc1 (stereo not shown) [Sulindac sulfoxide, sulindac]
- IC50 (HT-29 cells): 224 µM
- maximum tolerated dosage (Tolerance study): approximately 50 mg/kg
- reduction of tumor growth ([7]; end of treatment, vs vehicle): approximately 55%
- effect on body weight ([7]; not shown): without affecting body weight
- IC50 (Purified ovine COX-1): > 300 µM
- IC50 (Purified ovine COX-2): > 300 µM
- IC50 [5]: 120 µM
- plasma level ([6]; 6 hours following a single oral dose of sulindac at 50 mg/kg): 23.1 ± 5.5 µM

SMILES: C=C[C@@]1(C)CC(=O)[C@]2(O)[C@@]3(C)[C@@H](O)CCC(C)(C)[C@@H]3[C@H](O)[C@H](OC(C)=O)[C@@]2(C)O1 [forskolin]
- effect on growth ([4]; HT-29, SW480, HCT116, 72 hours, concentrations up to 100 μM): did not significantly affect growth

SMILES: Clc1cccc(Nc2nnc(-c3ccccc3)c3ccccc23)c1 [MY5445, 1-(3-chloroanilino)-4-phenylphthalazine]
- effect on cAMP hydrolysis [1]: without substantially affecting cAMP hydrolysis
- Tcf/Lef-mediated transcription [2]: significant reduction
- expression of cyclinD1 and survivin [3]: significant reduction
- IC50 [4]: 8 to 18 µM
- fold greater potency for tumor cGMP PDE compared to normal tissue [8]: more than 10 fold

SMILES: CN1CC(=O)N2[C@H](c3ccc4c(c3)OCO4)c3[nH]c4ccccc4c3C[C@@H]2C1=O [tadalafil]
- effect on colon tumor cell growth ([4]; HT-29, SW480, HCT116): did not affect colon tumor cell growth

SMILES: CCCCCC[C@@H]([C@@H](C)O)n1cnc2c(N)ncnc21 (racemic) [EHNA]
- inhibition of cGMP PDE activity in HT-29 lysate [9]: less than 12%
- effect on colon tumor cell growth ([4]; HT-29, SW480, HCT116): only MY5445 was found to inhibit colon tumor cell growth

SMILES: CCOC(=O)C1=C[C@]2(CC)CCCN3CCc4c(n1c1ccccc41)[C@@H]32 [vinpocetine]
- effect on colon tumor cell growth ([4]; HT-29, SW480, HCT116): only MY5445 was found to inhibit colon tumor cell growth

SMILES: CS(=O)(=O)c1ccc(C2=C(c3ccccc3)C(=O)OC2)cc1 [Rofecoxib, rofecoxib]
- IC50 [5]: > 300 µM

SMILES: CC(=O)Oc1ccccc1C(=O)O [aspirin]
- HT-29 growth inhibition [4]: low potency
- effect on cGMP PDE activity [5]: did not affect cGMP PDE activity

SMILES: CC1=C(CC(=O)O)c2cc(F)ccc2/C1=C\c1ccc(S(C)(=O)=O)cc1 [Sulindac sulfone, sulindac sulfone]
- IC50 [5]: 95.9 µM
- concentration at 6 h [6]: 8.9 ± 1.2 µM

SMILES: CCCc1nn(C)c2c(=O)[nH]c(-c3cc(S(=O)(=O)N4CCN(C)CC4)ccc3OCC)nc12 [sildenafil]
- inhibition of cGMP PDE activity in HT-29 lysate [9]: 42%
- effect on colon tumor cell growth ([4]; HT-29, SW480, HCT116): did not affect colon tumor cell growth

SMILES: COc1ccc2c(c1)c(CC(=O)O)c(C)n2C(=O)c1ccc(Cl)cc1 [Indomethacin, indomethacin]
- IC50 [5]: 24 µM

SMILES: Cc1[nH]c(=O)c(C#N)cc1-c1ccncc1 [milrinone]
- inhibition of cGMP PDE activity in HT-29 lysate [9]: 31%
- effect on colon tumor cell growth ([4]; HT-29, SW480, HCT116): only MY5445 was found to inhibit colon tumor cell growth

SMILES: COc1ccc(C2CNC(=O)C2)cc1OC1CCCC1 (stereo not shown) [rolipram]
- effect on colon tumor cell growth ([4]; HT-29, SW480, HCT116): only MY5445 was found to inhibit colon tumor cell growth

SMILES: O=C(O)C1CCN(c2nc(NCc3ccc4c(c3)OCO4)c3cc(Cl)ccc3n2)CC1 [E4021]
- increase in intracellular cGMP levels [10]: unable to induce a significant increase

SMILES: Cc1ccc(-c2cc(C(F)(F)F)nn2-c2ccc(S(N)(=O)=O)cc2)cc1 [celecoxib]
- HT-29 growth inhibition [4]: did inhibit tumor cell growth
- effect on cGMP PDE activity [5]: inhibited cGMP PDE

SMILES: CN1C(C(=O)Nc2ccccn2)=C(O)c2ccccc2S1(=O)=O [piroxicam]
- HT-29 growth inhibition [4]: low potency
- effect on cGMP PDE activity [5]: did not affect cGMP PDE activity

SMILES: CCCCC1C(=O)N(c2ccccc2)N(c2ccccc2)C1=O [phenylbutazone]
- HT-29 growth inhibition [4]: low potency
- effect on cGMP PDE activity [5]: did not affect cGMP PDE activity
